# pIC50: −log10 of the molar value.
# Experiments:
# [1] = target: T1, Prostaglandin G/H synthase 2 (Mus musculus, UniProt Q05769); assay: Inhibition of mouse COX2 using arachidonic acid as substrate preincubated for 3 mins followed by substrate addition and measured for 30 sec by LC/MS analysis
# T1 sequence (Q05769 whole entry): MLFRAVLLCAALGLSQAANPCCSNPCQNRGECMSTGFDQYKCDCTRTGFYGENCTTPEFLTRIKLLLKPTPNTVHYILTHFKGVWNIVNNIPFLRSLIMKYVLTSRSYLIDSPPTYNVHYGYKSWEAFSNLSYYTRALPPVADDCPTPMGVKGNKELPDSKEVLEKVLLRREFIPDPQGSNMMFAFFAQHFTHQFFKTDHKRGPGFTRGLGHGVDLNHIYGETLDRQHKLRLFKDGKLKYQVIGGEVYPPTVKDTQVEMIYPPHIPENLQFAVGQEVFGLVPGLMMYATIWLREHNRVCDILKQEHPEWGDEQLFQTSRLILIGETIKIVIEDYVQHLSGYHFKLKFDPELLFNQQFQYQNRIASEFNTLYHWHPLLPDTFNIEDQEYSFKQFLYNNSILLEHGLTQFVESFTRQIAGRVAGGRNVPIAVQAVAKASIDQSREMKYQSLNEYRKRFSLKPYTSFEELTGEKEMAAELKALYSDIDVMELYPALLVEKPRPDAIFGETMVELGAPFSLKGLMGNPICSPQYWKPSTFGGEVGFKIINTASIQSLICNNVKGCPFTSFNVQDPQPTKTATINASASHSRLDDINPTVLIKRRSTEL
# In short: (§1)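 Purified murine COX-2 (40 nM in footnote; 50 nM in methods) with 100 nM heme and 1 μM PPHP in 50 mM Tris-HCl pH 8.0, 0.5 mM phenol, 5% DMSO final. Five inhibitor concentrations up to 1 μM plus solvent control. Substrate (AA or 2-AG, 5 μM) added at 37 °C for 30 s. Quenched with solvent containing PGE2-d4/PGE2G-d5. Products measured by LC-MS/MS SRM.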
# [2] = target: T2, Prostaglandin G/H synthase 1 (Ovis aries, UniProt P05979); assay: Inhibition of ovine COX1 using [1-14C]AA as substrate preincubated for 20 mins followed by substrate addition and measured for 30 sec by thin layer chromatography analysis
# T2 sequence (P05979 whole entry): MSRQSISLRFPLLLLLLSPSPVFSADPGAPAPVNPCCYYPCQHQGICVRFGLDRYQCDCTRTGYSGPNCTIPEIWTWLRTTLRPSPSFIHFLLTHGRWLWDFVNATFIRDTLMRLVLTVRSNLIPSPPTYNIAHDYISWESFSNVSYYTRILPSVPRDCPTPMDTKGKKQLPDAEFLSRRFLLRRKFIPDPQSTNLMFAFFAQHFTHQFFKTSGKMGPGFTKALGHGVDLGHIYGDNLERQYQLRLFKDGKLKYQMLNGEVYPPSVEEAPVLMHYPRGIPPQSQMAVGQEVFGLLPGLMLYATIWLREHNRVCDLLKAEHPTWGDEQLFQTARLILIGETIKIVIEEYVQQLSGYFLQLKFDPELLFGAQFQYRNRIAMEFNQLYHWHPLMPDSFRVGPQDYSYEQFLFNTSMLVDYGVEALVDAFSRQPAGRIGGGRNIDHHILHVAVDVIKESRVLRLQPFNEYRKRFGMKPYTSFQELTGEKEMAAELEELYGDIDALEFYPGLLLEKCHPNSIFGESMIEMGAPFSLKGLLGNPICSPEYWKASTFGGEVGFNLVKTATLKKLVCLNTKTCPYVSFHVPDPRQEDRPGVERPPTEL
# In short: (§2)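 Purified enzyme (murine COX-2 at 63 nM, ovine COX-1 at 22.5 nM), hematin-reconstituted, in 100 mM Tris-HCl pH 8.0 with 500 μM phenol. Several inhibitor concentrations or DMSO vehicle preincubated 20 min, then [1-14C]AA 5 μM added at 37 °C for 30 s. Stopped by ether/methanol/citrate pH 4.0 extraction. Radiolabelled PGs separated on TLC and quantified by radioactivity scanning. Run in triplicate.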
# [3] = target: T1, Prostaglandin G/H synthase 2; assay: Inhibition of mouse COX2 using [1-14C]AA as substrate preincubated for 20 mins followed by substrate addition and measured for 30 sec by thin layer chromatography analysis; in short: as §2
# [4] = target: T1, Prostaglandin G/H synthase 2; assay: Inhibition of mouse COX2 using 2-arachidonylglycerol as substrate preincubated for 3 mins followed by substrate addition and measured for 30 sec by LC/MS analysis; in short: as §1
SMILES,pIC50 [1],pIC50 [2],pIC50 [3],pIC50 [4]
COc1ccc2[nH]c3c(c2c1)CCN=C3C,< 6.00,< 5.40,< 5.40,< 6.00
COc1ccc2c(c1)c1c(n2Cc2ccc(Cl)cc2)C(C)=NCC1,< 6.00,< 5.40,5.68,< 6.00
COc1cccc2[nH]c3c(c12)CCN=C3C,< 6.00,< 5.40,< 5.40,< 6.00

# Source: ChEMBL document CHEMBL4725431, “Harmaline Analogs as Substrate-Selective Cyclooxygenase-2 Inhibitors” (ACS Med Chem Lett, 2020)
